Rad51 HR inh = blocks human Rad51 in homologous recombination | 0.085% of 200,000 active | inhibition, % at 10 µM | AID 1385 | Q06609 | hRad51 DNA strand exchange, fluorescence dequenching;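 active means inhibition above 40% at the single screening dose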
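Test system – preformed human Rad51 ssDNA filaments · Reagent – Donor/quencher-labelled 47-bp dsDNA substrate · Incubation – 37 °C 15-min filament assembly, 30-min compound preincubation, 15-min exchange · Signal – FRET fluorescence dequenching, excitation 485 nm, emission 520 nm · Read-out – percent inhibition from fluorescence, normalised to plate control and blank means · Benchmarks – plate control and blank wells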
m-calpain inh = calpain II (pig) inhibition; purified calpain II, fluorogenic peptide substrate, 30 min; inhibition, % at 16 µM; 0.37% of 220,000 active; AID 1236;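 active means inhibition above about 50%, limit read from the data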
Lmaj promast = reduces viability of Leishmania major promastigotes; 9% of 200,000 active; inhibition, % at 10 µM; resazurin fluorescence viability; in the data active means inhibition above about 50%;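 further: promastigotes grown with compound for 44 hours at 28 °C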
WT yeast gro inh = growth inhibition of WT yeast, mitochondrial fusion screen; mitochondrial fusion phenotypic screen, WT strain; inhibition, % at 10 µM; 2.1% of 190,000 active; in the data active means inhibition above about 58%; tested in S. cerevisiae
PMI act satM6P = increases human PMI activity with near-saturating mannose 6-phosphate. P34949. coupled PMI enzyme assay, resazurin fluorescence, 20 min; active compounds read high; 1 = untreated enzyme, 0 = substrate-free blank. activation factor at 20 µM. 0.34% of 190,000 active. AID 1216;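 active means activation factor of 2 or more at 20 µM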
Target sequence (P34949 whole entry, looked up): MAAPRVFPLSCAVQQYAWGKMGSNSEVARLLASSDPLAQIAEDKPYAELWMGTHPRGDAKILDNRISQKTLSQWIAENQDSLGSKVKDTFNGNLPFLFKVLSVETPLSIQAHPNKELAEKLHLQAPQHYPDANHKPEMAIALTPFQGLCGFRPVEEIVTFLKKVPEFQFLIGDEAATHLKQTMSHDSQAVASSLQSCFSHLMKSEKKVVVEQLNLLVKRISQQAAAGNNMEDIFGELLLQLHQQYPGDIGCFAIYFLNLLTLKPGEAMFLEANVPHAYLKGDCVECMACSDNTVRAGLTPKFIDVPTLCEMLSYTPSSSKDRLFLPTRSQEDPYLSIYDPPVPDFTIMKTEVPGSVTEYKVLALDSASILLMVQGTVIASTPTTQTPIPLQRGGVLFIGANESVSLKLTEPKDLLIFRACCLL
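Test system: human phosphomannose isomerase with PGI, G6PDH, diaphorase coupling enzymes; Amount: PMI at 15 ng/mL final; Reagent: Mannose-6-phosphate 1.0 mM (near-saturating) plus 0.22 mM NADP+; Timing: 20 min, room temperature; Technique: resorufin fluorescence at Ex 544/Em 590 nm; Dosing: 20 µM single dose.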
PMI act = increases human mannose-6-phosphate isomerase activity. P34949. purified human PMI, coupled resazurin fluorescence, 20 min; active compounds read high; 1 = vehicle control, 0 substrate-free wells. activation factor at 20 µM. 0.005% of 190,000 active. AID 1214;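 active means activation factor of 2 or more at 20 µM, relative to plate controls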
Hits are given with their value. An excerpt weighted towards active compounds, which were near 9.8% of everything screened.

NC(=O)COc1ncnc2scc(-c3ccc(F)cc3)c12 was read as Rad51 HR inh inactive, m-calpain inh inactive, Lmaj promast inactive, WT yeast gro inh inactive, PMI act satM6P inactive and PMI act inactive.
CCCc1[nH][nH]c(=O)c1C(c1ccc(Br)cc1)C(C#N)C#N (centres undefined) was read as Rad51 HR inh inactive, m-calpain inh inactive, Lmaj promast 50, WT yeast gro inh inactive, PMI act satM6P inactive and PMI act inactive.
Screening CC(=O)OCC(OC(C)=O)C(OC(C)=O)C(OC(C)=O)C(=O)Nc1cccc(C)c1 (centres undefined) returned Rad51 HR inh inactive and m-calpain inh inactive.
FC(F)(F)c1cccc(N2CCN(Cc3cccnc3)CC2)c1 was read as Rad51 HR inh inactive, m-calpain inh inactive, Lmaj promast 88, WT yeast gro inh inactive, PMI act satM6P inactive and PMI act inactive.
C=CCNC(=O)c1ccc(C2SCC(=O)N2Cc2ccccc2)cc1 (centres undefined) was read as Rad51 HR inh inactive, m-calpain inh inactive, Lmaj promast inactive, WT yeast gro inh inactive, PMI act satM6P inactive and PMI act inactive.
For O=C(COC(=O)c1ccc2c(c1)C(=O)N(Cc1ccncc1)C2=O)Nc1ccccc1[N+](=O)[O-] the results were Rad51 HR inh inactive, m-calpain inh inactive, Lmaj promast 54.4, WT yeast gro inh inactive, PMI act satM6P inactive and PMI act inactive.
Screening CC(C)C(=O)Nc1cc(S(=O)(=O)Nc2cccc(Cl)c2)ccc1Cl returned Rad51 HR inh inactive, m-calpain inh inactive, Lmaj promast inactive, WT yeast gro inh inactive, PMI act satM6P inactive and PMI act inactive.
`COc1ccc2nc(N3C(=O)CC(Cc4ccc(C)cc4)C3=O)sc2c1` (centres undefined) gave Rad51 HR inh inactive, m-calpain inh inactive, Lmaj promast 75.7, WT yeast gro inh inactive, PMI act satM6P inactive and PMI act inactive.
COc1ccccc1CNC(=S)Nc1cc(C)ccc1C was read as Rad51 HR inh inactive, m-calpain inh inactive, Lmaj promast inactive, WT yeast gro inh 66, PMI act satM6P inactive and PMI act inactive.
`CC(=O)NC(Cc1ccccc1)C(=O)OCC(=O)c1ccc(Cl)cc1` (centres undefined) gave Rad51 HR inh inactive, m-calpain inh inactive, Lmaj promast inactive, WT yeast gro inh inactive, PMI act satM6P inactive and PMI act inactive.
`Cc1ccc(C)c(OCC(=O)N/N=C/c2c(C)nn(-c3ccccc3)c2Cl)c1` gave m-calpain inh inactive, Lmaj promast inactive, WT yeast gro inh inactive, PMI act satM6P inactive and PMI act inactive.
Screening CC(C)(C)n1nnnc1C(c1cccs1)N(Cc1cccnc1)Cc1ccccc1Cl (centres undefined) returned Rad51 HR inh inactive, m-calpain inh inactive, Lmaj promast 100, WT yeast gro inh 74, PMI act satM6P inactive and PMI act inactive.
Cc1cc2nc3c(nc2cc1C)C1(C(=O)O)CCC3(C)C1(C)C (centres undefined) was read as Rad51 HR inh 40.3, m-calpain inh inactive, Lmaj promast inactive, WT yeast gro inh inactive, PMI act satM6P inactive and PMI act inactive.
`Cc1nn(-c2ccccc2)c(N)c1N=Nc1ccc(Cl)cc1` gave Rad51 HR inh inactive, m-calpain inh inactive, Lmaj promast inactive, WT yeast gro inh 81, PMI act satM6P inactive and PMI act inactive.
`C(#Cc1ccccc1)C[N+]1(CC#Cc2cccc3ccccc23)CCOCC1` gave Rad51 HR inh inactive, m-calpain inh inactive, Lmaj promast 100, WT yeast gro inh inactive, PMI act satM6P inactive and PMI act inactive.
Screening O=C(Cn1c(=O)c2c(ncn2Cc2ccccc2)n(Cc2ccccc2)c1=O)N1CCc2ccccc21 returned Rad51 HR inh inactive, m-calpain inh inactive, Lmaj promast 100, WT yeast gro inh inactive, PMI act satM6P inactive and PMI act inactive.
Screening Cc1ccc(S(=O)(=O)NCCc2nnc3ccc(SCC(=O)Nc4nc(C)cs4)nn23)cc1 returned Rad51 HR inh inactive, m-calpain inh inactive, Lmaj promast inactive, WT yeast gro inh inactive, PMI act satM6P inactive and PMI act inactive.
`Clc1ccc(-n2ncc3c(NCCN4CCOCC4)ncnc32)cc1` gave Rad51 HR inh inactive, m-calpain inh inactive, Lmaj promast 86, WT yeast gro inh inactive, PMI act satM6P inactive and PMI act inactive.
For CCOC(=O)c1c(-c2ccc(OC)cc2)csc1NC(=O)CCN1CCOCC1 the results were m-calpain inh inactive, Lmaj promast 84, WT yeast gro inh inactive, PMI act satM6P inactive and PMI act inactive.
CCOC(=O)C1CCCN(Cc2ccc3c(c2)OCO3)C1 (centres undefined) was read as Rad51 HR inh inactive, m-calpain inh inactive, Lmaj promast 92, WT yeast gro inh inactive, PMI act satM6P inactive and PMI act inactive.
For Cc1ccccc1OCCOCCN1CCCCCC1 the results were Rad51 HR inh inactive, m-calpain inh inactive, Lmaj promast 99, WT yeast gro inh inactive, PMI act satM6P inactive and PMI act inactive.
`COc1cccc(NC(=O)C(c2ccccc2)N2CCNC(=O)C2)c1` (centres undefined) gave Rad51 HR inh inactive, m-calpain inh inactive, Lmaj promast inactive, WT yeast gro inh inactive, PMI act satM6P inactive and PMI act inactive.
Screening OCCC#Cc1ccc(CN2CCN(C3CCCCC3)C(CCO)C2)cc1 (centres undefined) returned m-calpain inh inactive, Lmaj promast inactive, WT yeast gro inh inactive, PMI act satM6P inactive and PMI act inactive.
`CN(C)CCOc1ccccc1C(C)(C)C` gave Rad51 HR inh inactive, m-calpain inh inactive, Lmaj promast inactive, WT yeast gro inh inactive, PMI act satM6P inactive and PMI act inactive.
For CCCC(Oc1ccc(Br)cc1)c1nc2c3cc(OC)c(OC)cc3nc(=S)n2[nH]1 (centres undefined) the results were m-calpain inh inactive, Lmaj promast 97, WT yeast gro inh inactive, PMI act satM6P inactive and PMI act inactive.
CCOCCCn1c(C)nc2c[n+](CC(=O)c3ccc4ccccc4c3)cc(Br)c21 was read as m-calpain inh inactive.
For O=C(NC1CC1)C1=C[C@@H](C2CCCCC2)C[C@@H](OCc2ccc(CO)cc2)O1 the results were Rad51 HR inh inactive, m-calpain inh inactive, Lmaj promast 98, WT yeast gro inh inactive, PMI act satM6P inactive and PMI act inactive.
For CSCCC(NC(=O)c1cccc(C)c1)C(=O)OCC(=O)NC(=O)c1cccn1C (centres undefined) the results were Rad51 HR inh inactive, m-calpain inh inactive, Lmaj promast inactive, WT yeast gro inh inactive, PMI act satM6P inactive and PMI act inactive.
Screening COc1ccccc1NC(=S)NCc1cccnc1 returned Rad51 HR inh inactive, m-calpain inh inactive, Lmaj promast 68, WT yeast gro inh inactive, PMI act satM6P inactive and PMI act inactive.
`CCn1c(C)c2c(C)nnc(C)c2c1C` gave Rad51 HR inh inactive, m-calpain inh inactive, Lmaj promast inactive, WT yeast gro inh inactive, PMI act satM6P inactive and PMI act inactive.
COc1ccc(C(=O)O)cc1S(=O)(=O)NCCc1ccccn1 was read as Rad51 HR inh inactive and m-calpain inh inactive.
`COc1cc(-c2nc3ccc4ccccc4c3c3c2CCC3)cc(OC)c1OC` gave Rad51 HR inh inactive, m-calpain inh inactive, Lmaj promast inactive, WT yeast gro inh inactive, PMI act satM6P inactive and PMI act inactive.

Bioassay records deposited in PubChem BioAssay by several laboratories.
